An excerpt weighted towards active compounds, which were near 2% of everything screened.
M5 ag – agonists of human muscarinic M5 receptor (CHRM5) | 360,000 compounds, 0.19% hits | CHO-K1 hM5 cells, Fluo-8 calcium fluorescence; 0% DMSO wells, 100% maximal acetylcholine response | P08912 | AID 624037 | activation, % at 3 µM;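 active = activation above the run's mean over test compounds plus 3 SD, cut at about 23% in these data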;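 note: signal is peak over basal fluorescence ratio across the kinetic read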
CHRM1 PAM – positive allosteric modulators of human M1 muscarinic receptor; CHO-K1 hM1, Fluo-8 calcium fluorescence, ACh EC20; 0% = ACh EC20, 100% = maximal ACh; activation, % at 3 µM; 360,000 compounds, 0.088% hits; AID 588819; in the data active = activation above about 19%, passing the limit was not always enough
Target sequence (P11229 whole entry, looked up): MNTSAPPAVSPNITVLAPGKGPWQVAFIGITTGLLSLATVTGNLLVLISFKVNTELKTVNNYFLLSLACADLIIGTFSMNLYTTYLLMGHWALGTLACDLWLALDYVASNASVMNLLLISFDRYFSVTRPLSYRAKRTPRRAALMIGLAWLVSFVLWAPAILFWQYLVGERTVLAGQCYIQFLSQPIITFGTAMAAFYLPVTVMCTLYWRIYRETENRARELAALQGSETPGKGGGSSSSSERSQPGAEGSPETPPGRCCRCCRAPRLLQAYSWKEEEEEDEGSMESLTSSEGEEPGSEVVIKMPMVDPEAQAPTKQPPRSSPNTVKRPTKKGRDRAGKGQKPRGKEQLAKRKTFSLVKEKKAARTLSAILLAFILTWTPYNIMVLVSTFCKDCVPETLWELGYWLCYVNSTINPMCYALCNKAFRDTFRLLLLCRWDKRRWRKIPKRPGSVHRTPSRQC
M1 antag – blocks human M1 muscarinic receptor | CHO-K1 hM1, Fluo-8 calcium fluorescence, ACh EC80 antagonist | 360,000 compounds, 1.3% hits | P11229 | AID 588852 | inhibition, % at 3 µM;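 active = percent inhibition above its own plate's cutoff, namely the mean of that plate's compound wells plus 3 SD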;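 note: peak over basal fluorescence ratio during 140 s after agonist addition; 0% = ACh EC80 plus DMSO and 100% = DMSO alone without agonist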
CHRM5 antagonist – antagonists of human muscarinic M5 receptor (CHRM5); CHO-hM5 cells, Fluo-8 calcium fluorescence, ACh EC80; 360,000 compounds, 0.59% hits; P08912; inhibition, % at 3 µM;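 active = inhibition above a per-plate cutoff, the mean of that plate's test compounds plus 3 SD, cut at about 27% in these data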;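 note: 0% = acetylcholine EC80 with DMSO and 100% = DMSO without agonist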
CHRM1 agonist – agonists of human M1 muscarinic receptor; P11229; CHO-K1 hM1, Fluo-8 calcium fluorescence, agonist mode; 0% DMSO, 100% acetylcholine EC100; activation, % at 3 µM; 360,000 compounds, 0.33% hits; AID 588814;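 active = activation above the run's mean compound activation plus 3 SD, cut at about 16% in these data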;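 note: peak over basal fluorescence ratio within a 140 s kinetic read after compound addition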
CHRM5 PAM – potentiates acetylcholine response at human M5 receptor; CHO-K1 hM5, Fluo-8 calcium, ACh EC20 PAM; 0% = ACh EC20, 100% = ACh EC100; activation, % at 3 µM; 360,000 compounds, 0.3% hits; P08912;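 active = activation above the run cutoff, the mean activation of all test compounds plus 3 SD, cut at about 18% in these data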
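Test system: CHO-K1 hM5 cells / Doses: single-point, 3 µM nominal / Times: Post-acetylcholine fluorescence recording 140 s / Technique: Fluo-8 calcium fluorescence / Measure: Max/basal fluorescence ratio as % of EC20–EC100 ACh window / Benchmarks: low control EC20 acetylcholine (0%), high control EC100 acetylcholine (100%) / Replicates: one well per compound, no replicates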
An asterisk follows results filed as active; nt = no result given.

SMILES | M5 ag | CHRM1 PAM | M1 antag | CHRM5 antagonist | CHRM1 agonist | CHRM5 PAM
CCOc1ccccc1NC(=O)CCSc1nc2n[nH]c(C)c2c(=N)n1-c1ccccc1Cl | -2 | -13 | 34* | 8 | -3 | -11
C[C@H](CO)N1C[C@H](C)[C@@H](CN(C)S(=O)(=O)c2cccs2)Oc2ccc(NC(=O)Nc3ccc4c(c3)OCO4)cc2C1=O | -2 | -23 | 41* | 14 | -11 | -4
CC1(C(=O)Nc2ccc3c(c2)OCO3)CCN1C(=O)CCc1ccc(Cl)cc1Cl (stereo not given) | -1 | -6 | -2 | 1 | -5 | -2
Cc1cc(C)cc(Cn2cc(CN3CC(N4CCN(C)CC4)CS3(=O)=O)nn2)c1 (stereo not given) | -2 | nt | nt | 2 | nt | -3
COC(=O)[C@]12CCCCC=C1N(Cc1cccc3ccccc13)C(=O)[C@H](CC(=O)NCCCCc1ccccc1)C2 | 0 | nt | nt | -9 | nt | -9
CCc1nnc(NC(=O)CCC(=O)N2CCN(Cc3ccc(F)cc3)CC2)s1 | -2 | -2 | -9 | 9 | 16* | -5
CC1CCCN(Cc2ccc(OCc3ccccc3)cc2)C1 (stereo not given) | -6 | -30 | 73* | 3 | -9 | -4
CN1CCC(OC(=O)COc2ccc(Br)cc2)CC1 | -10 | -32 | 31* | 10 | -13 | -13
Cc1ccc(S(=O)(=O)N2C[C@H]3C(=O)C[C@@H](c4ccccc4)N(S(=O)(=O)c4ccccc4C)[C@H]3C[C@H]2c2ccccc2)cc1 | 3 | 1 | -3 | -12 | 1 | 6
COc1ccc(NS(=O)(=O)c2ccc(N3CCCC3=O)cc2)cn1 | 3 | -20 | 19 | 28* | -1 | -20
OCCNCc1cc(Br)ccc1OCc1ccc(Cl)cc1 | 6 | -5 | 4 | 2 | 23* | -5
Cc1cccc(-n2ncc3c2CCCC3NC(=O)c2ccncc2)c1C (stereo not given) | 7 | -10 | 15 | 13 | -1 | -12
CCN(Cc1ccccc1)S(=O)(=O)c1ccc(C(=O)N(CCCN(C)C)c2nc3cc4c(cc3s2)OCCO4)cc1 | 1 | -16 | 21* | 8 | -4 | -1
O=C(C(Cl)Cl)N1CC2CCC(CC2)C1 | -9 | 6 | -8 | -9 | -4 | 18*
Cc1cc(Cl)ccc1OCC(O)CNCCc1ccc(S(N)(=O)=O)cc1 (stereo not given) | -7 | -16 | 43* | 15 | 0 | -7
COc1ccccc1CCn1cnc(Cc2ccccc2)c1C(C)C | -2 | nt | nt | 13 | nt | -23
COCCCN(C(=O)C1=COCCO1)c1c(N)n(Cc2ccccc2)c(=O)[nH]c1=O | 0 | 1 | -9 | -2 | -4 | -1
CCc1c(C(=O)Nc2cc(C(=O)OC)ccc2C)csc1C | -4 | 6 | -6 | 2 | -2 | 1
CCOC(=O)C1(CCOc2ccccc2)CCN(Cc2cccc(OC)c2OC)CC1 | -14 | -24 | 42* | 22 | -2 | -29
Cc1nn(S(=O)(=O)c2cccs2)c(C)c1Sc1ccc([N+](=O)[O-])cc1 | -11 | -19 | 28* | 19 | -4 | -34
CC(C)CC(N)c1csc(Nc2ncccn2)n1 (stereo not given) | 0 | 10 | -17 | 1 | -3 | -1
O=C(Nc1ccc(NS(=O)(=O)c2ccccc2)cc1)c1ccc(Cl)cc1 | -6 | 3 | -3 | 11 | -4 | -7
COc1ccc(S(=O)(=O)Nc2cccc(/C=C/C(=O)O)c2)cc1 | -1 | 2 | 2 | 3 | -4 | 0
O=C(Nc1ccccc1)c1cc(C2COCCN2C(=O)c2cccs2)on1 (stereo not given) | 1 | 7 | -14 | -2 | -2 | 0
O=C(NCc1ccc(F)c(F)c1)c1cccc2c(-c3cccnc3)coc12 | 6 | -16 | 22 | 13 | 1 | -13
CSCC[C@H](CO)NC(=O)[C@H]1O[C@@H](n2cnc3c(N)ncnc32)[C@H](O)[C@@H]1O | 0 | 4 | -28 | -4 | -3 | 3
